Reference: ChEMBL document CHEMBL4308900, “Synthesis and identification of 2,4-bisanilinopyrimidines bearing 2,2,6,6-tetramethylpiperidine-N-oxyl as potential Aurora A inhibitors” (Bioorg Med Chem, 2019)
Calls of active or inactive are those of the source. No cut-off for these calls is given here.

Key:
HeLa [1] = test: Antiproliferative activity against human HeLa cells after 48 hrs by MTT assay; assay type: functional
Procedure, shortened: (§1)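 MTT assay: cells attached 4–6 h at 37 °C, 5% CO2, then exposed 48 h to graded concentrations from DMSO stocks; 5 mg/mL MTT added for 4 h, formazan dissolved in DMSO, absorbance at 490 nm. GI50 from log plot of percent of control versus concentration; mean of three independent experiments.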

A549 = test: Antiproliferative activity against human A549 cells after 48 hrs by MTT assay; assay type: functional; conditions: A549, 48 h; procedure, shortened: as §1
HeLa [2] = test: Cell cycle arrest in human HeLa cells assessed as accumulation at G1 phase at 1 uM after 12 hrs by propidium iodide staining-based flow cytometric analysis (reference value: 70.68%); assay type: functional
Procedure, shortened: (§2)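 HeLa cells exposed 12 h to 1 or 5 μM compound diluted from DMSO (DMSO control), fixed, stained with propidium iodide; DNA content measured by flow cytometry and G1, S, G2/M fractions calculated from the DNA histogram.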

HeLa [3] = test: Cell cycle arrest in human HeLa cells assessed as accumulation at S phase at 1 uM after 12 hrs by propidium iodide staining-based flow cytometric analysis (reference value: 5.74%); assay type: functional; procedure, shortened: as §2
HeLa [4] = test: Cell cycle arrest in human HeLa cells assessed as accumulation at G2/M phase at 5 uM after 12 hrs by propidium iodide staining-based flow cytometric analysis (reference value: 23.57%); assay type: functional; procedure, shortened: as §2
HeLa [5] = test: Cell cycle arrest in human HeLa cells assessed as decrease in cyclin B1 protein expression up to 5 uM after 12 hrs by Western blot analysis; assay type: functional, cell-based
Procedure, shortened: (§3)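 HeLa cells treated 12 h (0.1, 1, 5 μM for apoptosis proteins); lysed in Tris pH 7.5/NP-40/SDS buffer with protease inhibitors, equal protein on 10% SDS-PAGE, PVDF, 5% BSA block, primary antibodies overnight at 4 °C, β-actin loading control; mean ± SD.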

HeLa [6] = test: Cell cycle arrest in human HeLa cells assessed as decrease in cdc2 protein expression up to 5 uM after 12 hrs by Western blot analysis; assay type: functional, cell-based; procedure, shortened: as §3
HeLa [7] = test: Induction of apoptosis in human HeLa cells assessed as viable cells at 0.1 uM after 12 hrs by Annexin V-FITC/propidium iodide staining-based flow cytometric analysis (reference value: 91.02%); assay type: functional; conditions: read-out: Activity
HeLa [8] = test: Induction of apoptosis in human HeLa cells assessed as early apoptotic cells at 0.1 uM after 12 hrs by Annexin V-FITC/propidium iodide staining-based flow cytometric analysis (reference value: 0.75%); assay type: functional
HeLa [9] = test: Induction of apoptosis in human HeLa cells assessed as late apoptotic cells at 0.1 uM after 12 hrs by Annexin V-FITC/propidium iodide staining-based flow cytometric analysis (reference value: 2.32%); assay type: functional
HeLa [10] = test: Induction of apoptosis in human HeLa cells assessed as necrotic cells at 0.1 uM after 12 hrs by Annexin V-FITC/propidium iodide staining-based flow cytometric analysis (reference value: 5.92%); assay type: functional
HeLa [11] = test: Induction of apoptosis in human HeLa cells assessed as viable cells at 1 uM after 12 hrs by Annexin V-FITC/propidium iodide staining-based flow cytometric analysis (reference value: 91.02%); assay type: functional; conditions: read-out: Activity
HeLa [12] = test: Induction of apoptosis in human HeLa cells assessed as early apoptotic cells at 1 uM after 12 hrs by Annexin V-FITC/propidium iodide staining-based flow cytometric analysis (reference value: 0.75%); assay type: functional
HeLa [13] = test: Induction of apoptosis in human HeLa cells assessed as late apoptotic cells at 1 uM after 12 hrs by Annexin V-FITC/propidium iodide staining-based flow cytometric analysis (reference value: 2.32%); assay type: functional
HeLa [14] = test: Induction of apoptosis in human HeLa cells assessed as necrotic cells at 1 uM after 12 hrs by Annexin V-FITC/propidium iodide staining-based flow cytometric analysis (reference value: 5.92%); assay type: functional
HeLa [15] = test: Induction of apoptosis in human HeLa cells assessed as early apoptotic cells at 5 uM after 12 hrs by Annexin V-FITC/propidium iodide staining-based flow cytometric analysis (reference value: 0.75%); assay type: functional
HeLa [16] = test: Induction of apoptosis in human HeLa cells assessed as late apoptotic cells at 5 uM after 12 hrs by Annexin V-FITC/propidium iodide staining-based flow cytometric analysis (reference value: 2.32%); assay type: functional
HeLa [17] = test: Induction of apoptosis in human HeLa cells assessed as upregulation of Bax protein expression up to 5 uM after 12 hrs by Western blot analysis; assay type: functional, cell-based; procedure, shortened: as §3
HeLa [18] = test: Induction of apoptosis in human HeLa cells assessed as upregulation of caspase-3 protein expression up to 5 uM after 12 hrs by Western blot analysis; assay type: functional, cell-based; procedure, shortened: as §3
HeLa [19] = test: Induction of apoptosis in human HeLa cells assessed as upregulation of caspase-9 protein expression up to 5 uM after 12 hrs by Western blot analysis; assay type: functional, cell-based; procedure, shortened: as §3
HeLa [20] = test: Induction of apoptosis in human HeLa cells assessed as downregulation of Bcl-2 protein expression up to 5 uM after 12 hrs by Western blot analysis; assay type: functional, cell-based; procedure, shortened: as §3
HeLa [21] = test: Cell cycle arrest in human HeLa cells assessed as accumulation at G2/M phase after 12 hrs by propidium iodide staining-based flow cytometric analysis; assay type: functional; procedure, shortened: as §2
Aurora kinase A = target: T1, Aurora kinase A (Homo sapiens, UniProt O14965); test: Inhibition of Aurora A (unknown origin) using kemptide acetate salt as substrate after 30 mins by kinase-Glo luminescence method
T1 sequence (O14965 whole entry): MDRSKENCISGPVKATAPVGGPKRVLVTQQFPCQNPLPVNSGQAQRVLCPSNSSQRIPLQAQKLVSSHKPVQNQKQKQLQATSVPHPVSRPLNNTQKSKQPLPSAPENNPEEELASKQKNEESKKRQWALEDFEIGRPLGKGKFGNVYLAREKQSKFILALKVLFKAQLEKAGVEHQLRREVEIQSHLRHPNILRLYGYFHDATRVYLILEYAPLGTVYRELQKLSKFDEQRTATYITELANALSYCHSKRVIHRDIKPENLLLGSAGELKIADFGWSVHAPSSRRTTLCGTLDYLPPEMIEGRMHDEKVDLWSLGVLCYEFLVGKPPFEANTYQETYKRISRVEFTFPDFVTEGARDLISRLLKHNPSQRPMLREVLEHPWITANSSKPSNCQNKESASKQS

Aurora kinase B [22] = target: T2, Aurora kinase B (Homo sapiens, UniProt Q96GD4); test: Inhibition of Aurora B (unknown origin) using kemptide acetate salt as substrate after 30 mins by kinase-Glo luminescence method
T2 sequence (Q96GD4 whole entry): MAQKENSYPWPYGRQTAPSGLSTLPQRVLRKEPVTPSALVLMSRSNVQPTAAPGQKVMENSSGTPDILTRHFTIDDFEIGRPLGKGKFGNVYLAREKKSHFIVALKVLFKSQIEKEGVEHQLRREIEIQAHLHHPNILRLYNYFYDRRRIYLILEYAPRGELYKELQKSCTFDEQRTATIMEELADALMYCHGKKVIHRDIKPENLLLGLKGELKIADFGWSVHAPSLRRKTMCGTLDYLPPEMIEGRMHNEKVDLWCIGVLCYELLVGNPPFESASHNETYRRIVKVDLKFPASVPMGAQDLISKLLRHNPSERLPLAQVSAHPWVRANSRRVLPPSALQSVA

Aurora kinase B [23] = target: T2, Aurora kinase B; test: Inhibition of Aurora B phosphorylation at Thr232 residue in human HeLa cells at <10 nM after 12 hrs by ELISA; assay type: cell-based
Procedure, shortened: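 HeLa cells grown 12 h in 6-well dishes with compound diluted from DMSO at several concentrations; whole-cell lysate captured on anti-Aurora A or B antibody-coated wells, HRP-labelled detection, TMB substrate, stopped with sulphuric acid, absorbance at 450 nm.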

Aurora kinase B [24] = target: T2, Aurora kinase B; test: Inhibition of Aurora B phosphorylation at Thr232 residue in human HeLa cells after 12 hrs by ELISA; assay type: cell-based
Homo sapiens = species: Homo sapiens; test: Selectivity ratio of IC50 for Aurora B in human HeLa cells to IC50 for Aurora A in human HeLa cells; assay type: cell-based
HeLa [25] = test: Cell cycle arrest in human HeLa cells assessed as decrease in accumulation at G1 phase after 12 hrs by propidium iodide staining-based flow cytometric analysis; assay type: functional; procedure, shortened: as §2

With CC1(C)CC(NC(=O)c2ccc(Nc3ncc(F)c(Nc4ccc(C(=O)Nc5ccccc5Cl)cc4)n3)cc2)CC(C)(C)N1[O] the GI50 (HeLa [1]) was 400 nM, the GI50 (A549) was 1100 nM and the Activity (HeLa [2]) was 48%. For the same compound, the Activity (HeLa [3]) was 11.33%, the Activity (HeLa [4]) was 60.33% and the Activity (HeLa [5]) was “Active”. For the same compound, the Activity (HeLa [6]) was “Active”, the viability at 0.1 µM (HeLa [7]) was 90.3% and the Activity (HeLa [8]) was 1.12%. The Activity (HeLa [9]) was 2.94%, the Activity (HeLa [10]) was 5.63% and the viability at 1 µM (HeLa [11]) was 78.7%. The Activity (HeLa [12]) was 3.28%, the Activity (HeLa [13]) was 8.06% and the Activity (HeLa [14]) was 9.93%. For the same compound, the Activity (HeLa [15]) was 4.85%, the Activity (HeLa [16]) was 16.66% and the Activity (HeLa [17]) was “Active”. For the same compound, the Activity (HeLa [18]) was “Active”, the Activity (HeLa [19]) was “Active” and the Activity (HeLa [20]) was “Active”. For the same compound, the Activity (HeLa [21]) was “Dose-dependent effect”, the IC50 (Aurora kinase A) was 0.06 nM and the IC50 (Aurora kinase B [22]) was 2.55 nM. For the same compound, the inhibition (Aurora kinase B [23]) was “inactive”, the IC50 (Aurora kinase B [24]) was 538 nM and the Ratio IC50 (Homo sapiens) was 67. For the same compound, the Activity (HeLa [25]) was “Dose-dependent effect”.
